ChEMBL document CHEMBL1212911, “Identification of potent and selective amidobipyridyl inhibitors of protein kinase D” (J Med Chem, 2010)

Tests used:
[1] = target: T1, Serine/threonine-protein kinase D2 (Homo sapiens, UniProt Q9BZL6); assay: Inhibition of PKD2 by TR-FRET assay
T1 sequence (Q9BZL6 whole entry): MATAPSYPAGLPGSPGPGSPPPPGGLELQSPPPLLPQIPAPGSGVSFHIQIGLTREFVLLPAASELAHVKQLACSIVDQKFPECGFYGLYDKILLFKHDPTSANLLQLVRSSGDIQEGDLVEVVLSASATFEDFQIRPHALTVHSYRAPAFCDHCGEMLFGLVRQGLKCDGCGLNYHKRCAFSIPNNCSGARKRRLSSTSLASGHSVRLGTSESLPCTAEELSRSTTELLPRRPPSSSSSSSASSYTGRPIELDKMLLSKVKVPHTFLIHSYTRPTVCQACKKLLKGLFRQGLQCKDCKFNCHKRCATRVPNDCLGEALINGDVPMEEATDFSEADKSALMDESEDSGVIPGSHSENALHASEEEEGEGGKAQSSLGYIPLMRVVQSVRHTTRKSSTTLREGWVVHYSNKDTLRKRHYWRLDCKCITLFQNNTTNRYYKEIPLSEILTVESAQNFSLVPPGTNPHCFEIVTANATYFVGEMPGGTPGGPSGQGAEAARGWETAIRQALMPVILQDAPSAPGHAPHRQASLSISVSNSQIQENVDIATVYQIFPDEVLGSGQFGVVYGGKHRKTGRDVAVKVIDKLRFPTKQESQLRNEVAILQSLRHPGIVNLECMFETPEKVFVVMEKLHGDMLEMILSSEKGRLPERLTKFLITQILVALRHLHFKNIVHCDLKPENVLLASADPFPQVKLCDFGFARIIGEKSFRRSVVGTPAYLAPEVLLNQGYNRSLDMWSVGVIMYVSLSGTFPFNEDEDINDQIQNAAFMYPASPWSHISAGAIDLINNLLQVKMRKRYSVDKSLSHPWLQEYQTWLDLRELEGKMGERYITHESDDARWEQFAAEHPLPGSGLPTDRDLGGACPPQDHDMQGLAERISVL

[2] = tested on: Caco-2; assay: Ratio of permeability from basolateral to apical side to apical to basolateral side in human Caco-2 cells; format: ADME, cell-based
[3] = target: T2, Serine/threonine-protein kinase D1 (Homo sapiens, UniProt Q15139); assay: Inhibition of PKD1 assessed as inhibition of HDAC5 neuclear export
T2 sequence (Q15139 whole entry): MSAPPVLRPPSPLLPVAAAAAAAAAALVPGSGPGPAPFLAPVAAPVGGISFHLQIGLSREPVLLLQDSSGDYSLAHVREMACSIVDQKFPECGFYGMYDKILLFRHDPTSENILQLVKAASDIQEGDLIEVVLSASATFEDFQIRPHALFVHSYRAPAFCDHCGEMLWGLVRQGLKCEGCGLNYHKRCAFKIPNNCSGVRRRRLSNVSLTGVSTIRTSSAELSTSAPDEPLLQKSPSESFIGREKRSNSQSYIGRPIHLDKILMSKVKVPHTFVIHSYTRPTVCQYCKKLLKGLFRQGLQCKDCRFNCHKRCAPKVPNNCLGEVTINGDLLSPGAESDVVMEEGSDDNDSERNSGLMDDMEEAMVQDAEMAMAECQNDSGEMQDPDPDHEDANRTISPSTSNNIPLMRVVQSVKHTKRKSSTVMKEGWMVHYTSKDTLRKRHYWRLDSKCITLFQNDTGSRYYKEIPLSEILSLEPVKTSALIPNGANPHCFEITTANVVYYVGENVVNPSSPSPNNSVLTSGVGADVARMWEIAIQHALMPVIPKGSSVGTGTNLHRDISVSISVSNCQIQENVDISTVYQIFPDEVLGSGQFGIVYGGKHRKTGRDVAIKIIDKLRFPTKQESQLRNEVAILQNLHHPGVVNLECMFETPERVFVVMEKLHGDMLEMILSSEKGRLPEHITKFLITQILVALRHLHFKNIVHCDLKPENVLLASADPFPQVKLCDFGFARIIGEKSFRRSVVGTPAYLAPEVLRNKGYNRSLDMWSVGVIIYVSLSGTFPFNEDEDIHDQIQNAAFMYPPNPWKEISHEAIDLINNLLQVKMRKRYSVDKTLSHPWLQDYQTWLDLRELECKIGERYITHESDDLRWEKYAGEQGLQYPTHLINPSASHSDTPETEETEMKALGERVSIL
Summary of the method: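 Neonatal rat ventricular myocytes infected with adenovirus encoding GFP-HDAC5 and plated on gelatin-coated wells. Cells exposed to compound and stimulated with PGF2α for 2 h, then fixed. Cytoplasmic versus nuclear GFP intensity quantified by high-content imaging.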

[4] = target: T2, Serine/threonine-protein kinase D1; assay: Inhibition of PKD1 by TR-FRET assay
Summary of the method: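 Full-length wild-type PKD1 expressed and purified from Sf9 cells, 0.2 μg/mL, in 35 mM Tris-HCl pH 7.5, 5 mM MgCl2, 0.02% Tween-20, 20 μM ATP, 1 mM DTT. Reaction started with 2 μM biotinylated syntide-2 and run 50 min at room temperature. Stopped with EDTA plus europium anti-rabbit IgG, anti-phospho-syntide-2 antibody and streptavidin-APC. LANCE TR-FRET 665/615 ratio read after 1 h. 11-point curves in triplicate gave IC50.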

[5] = target: T3, Calcium/calmodulin-dependent protein kinase type IV (Homo sapiens) (UniProt Q16566); assay: Inhibition of human CaMK4; conditions: concentration not given here
T3 sequence (whole entry): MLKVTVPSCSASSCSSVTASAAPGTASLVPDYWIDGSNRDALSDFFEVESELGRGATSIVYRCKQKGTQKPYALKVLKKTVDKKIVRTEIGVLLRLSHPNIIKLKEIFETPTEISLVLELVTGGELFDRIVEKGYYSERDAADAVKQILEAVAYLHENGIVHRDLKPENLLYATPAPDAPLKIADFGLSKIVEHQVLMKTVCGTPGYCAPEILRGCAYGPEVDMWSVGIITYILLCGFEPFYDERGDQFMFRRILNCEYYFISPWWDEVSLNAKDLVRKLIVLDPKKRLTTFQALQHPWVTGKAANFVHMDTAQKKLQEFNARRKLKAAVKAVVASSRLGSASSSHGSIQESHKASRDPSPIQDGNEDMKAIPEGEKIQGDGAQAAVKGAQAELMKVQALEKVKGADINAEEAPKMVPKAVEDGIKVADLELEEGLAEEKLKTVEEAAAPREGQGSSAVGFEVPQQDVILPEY
Summary of the method: (§1)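 Selectivity screen run externally (Invitrogen SelectScreen). Percent inhibition measured at 1 μM compound, mean of 2 measurements.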

[6] = target: Calcium/calmodulin-dependent protein kinase type 1D (Homo sapiens) (UniProt Q8IU85); assay: Inhibition of CaMK1delta; conditions: concentration not given here; summary of the method: as §1
Chain of Calcium/calmodulin-dependent protein kinase type 1D (Homo sapiens) (Q8IU85 whole entry, looked up): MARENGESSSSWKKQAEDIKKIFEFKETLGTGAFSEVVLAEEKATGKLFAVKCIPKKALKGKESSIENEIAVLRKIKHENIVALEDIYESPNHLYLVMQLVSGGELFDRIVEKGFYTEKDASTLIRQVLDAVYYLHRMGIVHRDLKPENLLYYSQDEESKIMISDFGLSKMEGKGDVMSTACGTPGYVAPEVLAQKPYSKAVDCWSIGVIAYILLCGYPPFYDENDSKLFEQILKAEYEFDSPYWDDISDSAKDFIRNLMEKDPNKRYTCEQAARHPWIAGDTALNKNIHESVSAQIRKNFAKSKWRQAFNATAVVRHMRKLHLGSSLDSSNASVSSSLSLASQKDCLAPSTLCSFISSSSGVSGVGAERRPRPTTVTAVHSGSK

[7] = AUC (0 to 8 hrs) in Sprague-Dawley rat at 5 mg/kg, po; format: ADME, organism-based; parameters: time < 8 hr, dose 5 mg/kg, route oral; conditions: plasma
[8] = target: Serine/threonine-protein kinase MARK1 (Homo sapiens) (UniProt Q9P0L2); assay: Inhibition of human MARK1; conditions: concentration not given here; summary of the method: as §1
Chain of Serine/threonine-protein kinase MARK1 (Homo sapiens) (Q9P0L2 whole entry, looked up): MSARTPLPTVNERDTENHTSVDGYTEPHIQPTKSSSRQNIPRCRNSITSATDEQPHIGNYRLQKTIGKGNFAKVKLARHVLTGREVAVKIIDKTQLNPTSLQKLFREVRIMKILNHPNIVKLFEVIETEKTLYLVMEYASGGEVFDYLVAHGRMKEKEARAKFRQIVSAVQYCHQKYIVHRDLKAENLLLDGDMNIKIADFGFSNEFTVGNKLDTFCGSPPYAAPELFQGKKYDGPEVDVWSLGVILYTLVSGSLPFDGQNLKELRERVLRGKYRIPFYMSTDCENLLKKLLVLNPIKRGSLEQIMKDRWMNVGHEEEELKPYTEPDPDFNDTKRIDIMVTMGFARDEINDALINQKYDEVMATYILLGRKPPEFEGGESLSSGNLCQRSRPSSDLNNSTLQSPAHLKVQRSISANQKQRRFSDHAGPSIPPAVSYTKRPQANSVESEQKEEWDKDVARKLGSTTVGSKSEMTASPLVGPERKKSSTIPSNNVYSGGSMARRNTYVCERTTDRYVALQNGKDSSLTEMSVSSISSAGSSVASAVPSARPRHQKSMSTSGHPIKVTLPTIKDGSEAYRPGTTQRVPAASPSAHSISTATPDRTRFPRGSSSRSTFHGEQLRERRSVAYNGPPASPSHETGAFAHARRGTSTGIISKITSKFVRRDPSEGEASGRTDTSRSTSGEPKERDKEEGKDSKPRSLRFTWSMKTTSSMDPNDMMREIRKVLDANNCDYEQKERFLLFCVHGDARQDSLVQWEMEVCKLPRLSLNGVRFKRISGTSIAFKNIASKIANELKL

[9] = Half life in rats after 2 mg/kg intravenous dose; format: ADME, organism-based; parameters: dose 2 mg/kg, route intravenous; conditions: Sprague-Dawley, rat, in vivo
Summary of the method: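 Rats dosed iv 2 mg/kg (n = 2) or po 5 mg/kg (n = 3) in 10% NMP, 10% Cremophor, 80% pH 4.63 buffer. PK parameters derived from iv dosing, reported as mean ± SD.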

[10] = target: Protein kinase C delta type (Homo sapiens) (UniProt Q05655); assay: Inhibition of human PKCdelta; conditions: concentration not given here; summary of the method: as §1
Chain of Protein kinase C delta type (Homo sapiens) (Q05655 whole entry, looked up): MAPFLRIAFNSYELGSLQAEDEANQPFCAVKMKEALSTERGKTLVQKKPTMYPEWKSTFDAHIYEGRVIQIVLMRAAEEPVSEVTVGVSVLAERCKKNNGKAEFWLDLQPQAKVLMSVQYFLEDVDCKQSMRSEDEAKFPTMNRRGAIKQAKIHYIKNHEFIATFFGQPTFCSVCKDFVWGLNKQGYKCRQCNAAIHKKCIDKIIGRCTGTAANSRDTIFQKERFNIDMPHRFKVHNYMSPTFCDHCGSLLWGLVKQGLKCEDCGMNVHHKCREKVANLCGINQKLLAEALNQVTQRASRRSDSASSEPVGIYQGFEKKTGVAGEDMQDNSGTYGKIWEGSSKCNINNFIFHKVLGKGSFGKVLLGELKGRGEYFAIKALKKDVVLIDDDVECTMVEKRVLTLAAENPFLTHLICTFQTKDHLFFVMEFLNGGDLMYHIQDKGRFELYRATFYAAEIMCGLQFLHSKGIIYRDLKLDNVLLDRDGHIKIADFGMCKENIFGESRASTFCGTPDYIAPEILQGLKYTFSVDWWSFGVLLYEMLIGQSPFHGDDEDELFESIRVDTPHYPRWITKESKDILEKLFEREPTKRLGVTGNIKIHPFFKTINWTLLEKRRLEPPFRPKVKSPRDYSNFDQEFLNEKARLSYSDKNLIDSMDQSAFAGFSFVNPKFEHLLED

[11] = target: T4, Protein kinase C epsilon type (Homo sapiens) (UniProt Q02156); assay: Inhibition of PKCepsilon; conditions: concentration not given here
T4 sequence (whole entry): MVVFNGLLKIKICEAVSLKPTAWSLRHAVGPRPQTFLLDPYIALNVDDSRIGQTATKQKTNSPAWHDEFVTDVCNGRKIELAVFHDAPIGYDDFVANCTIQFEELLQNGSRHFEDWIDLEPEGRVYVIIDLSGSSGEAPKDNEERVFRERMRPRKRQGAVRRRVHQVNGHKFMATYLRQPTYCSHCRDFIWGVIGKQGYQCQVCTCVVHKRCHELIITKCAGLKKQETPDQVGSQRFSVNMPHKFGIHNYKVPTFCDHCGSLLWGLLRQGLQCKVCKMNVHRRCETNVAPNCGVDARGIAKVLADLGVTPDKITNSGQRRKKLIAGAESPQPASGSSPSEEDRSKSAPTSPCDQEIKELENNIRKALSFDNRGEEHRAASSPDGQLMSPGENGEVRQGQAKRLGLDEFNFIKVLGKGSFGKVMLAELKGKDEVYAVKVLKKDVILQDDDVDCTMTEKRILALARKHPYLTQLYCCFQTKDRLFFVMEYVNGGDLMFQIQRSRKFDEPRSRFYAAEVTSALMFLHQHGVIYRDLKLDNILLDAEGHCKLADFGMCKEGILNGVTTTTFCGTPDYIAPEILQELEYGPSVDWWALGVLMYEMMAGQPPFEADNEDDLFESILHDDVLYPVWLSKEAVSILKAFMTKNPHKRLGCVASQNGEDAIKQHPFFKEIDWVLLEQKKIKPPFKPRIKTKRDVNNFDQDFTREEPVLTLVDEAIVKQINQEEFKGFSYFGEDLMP

[12] = target: Calcium/calmodulin-dependent protein kinase type II subunit delta (Homo sapiens) (UniProt Q13557); assay: Inhibition of human CaMK2delta; conditions: concentration not given here; summary of the method: as §1
Chain of Calcium/calmodulin-dependent protein kinase type II subunit delta (Homo sapiens) (Q13557 whole entry): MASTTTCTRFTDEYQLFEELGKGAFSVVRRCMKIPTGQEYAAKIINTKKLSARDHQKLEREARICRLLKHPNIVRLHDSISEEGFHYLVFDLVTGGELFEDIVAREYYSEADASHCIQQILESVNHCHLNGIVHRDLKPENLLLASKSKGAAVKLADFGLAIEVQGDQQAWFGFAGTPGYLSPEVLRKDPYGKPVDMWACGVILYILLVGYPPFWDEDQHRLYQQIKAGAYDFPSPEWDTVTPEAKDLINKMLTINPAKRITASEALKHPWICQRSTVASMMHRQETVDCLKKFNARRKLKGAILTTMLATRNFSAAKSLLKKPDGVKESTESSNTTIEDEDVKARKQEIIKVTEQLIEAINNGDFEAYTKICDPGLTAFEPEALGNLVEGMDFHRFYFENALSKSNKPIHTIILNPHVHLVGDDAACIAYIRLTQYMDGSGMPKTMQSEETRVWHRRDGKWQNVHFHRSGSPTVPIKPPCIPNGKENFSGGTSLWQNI

[13] = target: G protein-coupled receptor kinase 5 (Homo sapiens) (UniProt P34947); assay: Inhibition of human GRK5; conditions: concentration not given here; summary of the method: as §1
Chain of G protein-coupled receptor kinase 5 (Homo sapiens) (P34947 whole entry, looked up): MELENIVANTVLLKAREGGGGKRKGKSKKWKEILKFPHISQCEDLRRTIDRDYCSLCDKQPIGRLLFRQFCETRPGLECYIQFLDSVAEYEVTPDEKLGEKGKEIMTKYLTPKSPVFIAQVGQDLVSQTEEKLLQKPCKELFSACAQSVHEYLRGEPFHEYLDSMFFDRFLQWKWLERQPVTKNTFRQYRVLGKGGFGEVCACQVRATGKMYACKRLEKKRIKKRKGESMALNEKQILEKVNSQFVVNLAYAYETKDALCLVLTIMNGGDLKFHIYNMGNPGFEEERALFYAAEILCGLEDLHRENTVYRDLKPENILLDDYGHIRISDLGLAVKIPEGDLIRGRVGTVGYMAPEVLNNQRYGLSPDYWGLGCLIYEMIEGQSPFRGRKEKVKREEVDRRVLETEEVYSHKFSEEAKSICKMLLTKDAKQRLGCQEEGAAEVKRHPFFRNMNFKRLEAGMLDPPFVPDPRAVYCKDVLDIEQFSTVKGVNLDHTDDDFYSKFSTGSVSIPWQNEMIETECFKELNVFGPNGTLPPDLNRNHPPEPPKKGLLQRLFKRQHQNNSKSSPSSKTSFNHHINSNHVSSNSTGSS

[14] = target: Serine/threonine-protein kinase MARK2 (Homo sapiens) (UniProt Q7KZI7); assay: Inhibition of human MARK2; conditions: concentration not given here; summary of the method: as §1
Chain of Serine/threonine-protein kinase MARK2 (Homo sapiens) (Q7KZI7 whole entry): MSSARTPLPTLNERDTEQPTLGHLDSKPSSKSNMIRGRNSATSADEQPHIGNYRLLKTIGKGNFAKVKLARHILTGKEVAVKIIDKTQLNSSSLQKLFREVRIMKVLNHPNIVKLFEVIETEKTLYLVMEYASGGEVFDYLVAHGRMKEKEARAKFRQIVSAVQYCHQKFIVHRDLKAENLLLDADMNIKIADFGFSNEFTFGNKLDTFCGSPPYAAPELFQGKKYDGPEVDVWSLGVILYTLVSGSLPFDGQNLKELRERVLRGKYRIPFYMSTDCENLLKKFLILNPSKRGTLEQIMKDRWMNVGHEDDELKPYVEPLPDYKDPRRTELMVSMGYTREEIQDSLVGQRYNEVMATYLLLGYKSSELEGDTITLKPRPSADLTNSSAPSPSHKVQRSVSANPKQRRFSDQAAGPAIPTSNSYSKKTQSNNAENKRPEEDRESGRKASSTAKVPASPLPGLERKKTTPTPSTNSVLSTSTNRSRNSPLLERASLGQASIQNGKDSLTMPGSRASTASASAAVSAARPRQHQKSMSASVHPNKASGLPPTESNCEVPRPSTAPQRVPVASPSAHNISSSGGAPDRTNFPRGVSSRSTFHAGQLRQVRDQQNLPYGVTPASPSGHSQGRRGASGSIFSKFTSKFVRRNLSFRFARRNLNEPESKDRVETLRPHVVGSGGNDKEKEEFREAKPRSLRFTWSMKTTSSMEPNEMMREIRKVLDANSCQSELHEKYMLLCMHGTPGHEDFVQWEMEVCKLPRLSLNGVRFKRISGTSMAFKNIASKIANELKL

IC50 [1] [nM] | Ratio [2] | EC50 [3] [nM] | IC50 [4] [nM] | inhibition [5] [%] | inhibition [6] [%] | AUC(0-t) at 8 h [7] [µM·h] | inhibition [8] [%] | half-life [9] [min] | inhibition [10] [%] | inhibition [11] [%] | inhibition [12] [%] | inhibition [13] [%] | inhibition [14] [%] | Compound
130 | 0.44 | 66 | 18 |  |  |  |  |  |  |  |  |  |  | N#Cc1cc(-c2ccnc(NC3CCCCC3)c2)nc(N2CCNCC2)c1
 |  |  |  | 1 | 11 | 0.19 | 82 | 312 | 51 | 34 | 80 | 5 | 83 | c1cc2c(N3CCNCC3)nc(-c3ccnc(NC4CCCCC4)c3)cc2cn1
